Test results: ChEMBL document CHEMBL1141797, “Norsesquiterpenes from the brown alga Dictyopteris divaricata” (J Nat Prod, 2005)

How the values were obtained:
Format in all cases: functional, cell-based
[1] = tested on: A549; assay: Cytotoxicity against human A549 cells by MTT method
How it was run: (§1)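 MTT colorimetric read-out of cell viability, expressed as IC50 in µg/mL. Human tumour lines by origin: A549 lung adenocarcinoma, BGC-823 stomach cancer, MCF-7 breast cancer, Bel7402 hepatoma, HCT-8 colon cancer.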

[2] = tested on: BGC-823; assay: Cytotoxicity against human BGC823 cells by MTT method; how it was run: as §1
[3] = tested on: MCF7; assay: Cytotoxicity against human MCF7 cells by MTT method; how it was run: as §1
[4] = tested on: Bel-7402; assay: Cytotoxicity against human Bel7402 cells by MTT method; how it was run: as §1
[5] = tested on: HCT-8; assay: Cytotoxicity against human HCT8 cells by MTT method; how it was run: as §1

Measured: IC50

CC(C)[C@@H]1CC[C@@H](C)[C@@]2(O)CC(=O)C=C12
> 10 µg/mL: all assays above

CC(C)[C@H]1CC[C@H](C)C2=CC(=O)C[C@@]21O
> 10 µg/mL: all assays above

CC(C)[C@@H]1CC[C@@H](C)[C@]2(O)CCC(=O)C=C12
> 10 µg/mL: all assays above

CC(C)[C@@H]1CC[C@@H](C)[C@]2(O)CC(=O)C=C12
> 10 µg/mL: all assays above
